MPTP inh: mitochondrial permeability transition pore inhibitors, primary screen, biochemical, isolated mouse mitochondria, absorbance. Ca2+ swelling absorbance, 30 min. inhibition, % at 10 µM. 360,000 compounds, 1.4% hits. AID 602449, 2012;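 active means inhibition of 50% or more, scaled per plate between neutral and stimulator controls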;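 further: 0% = DMSO wells given calcium and 100% = 1 mM EGTA wells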
GRIN3A LBD mod: binders of NR3A ligand-binding domain, primary screen, biophysical, differential scanning fluorimetry, uHTS. AID 1259313, 2017. NR3A LBD differential scanning fluorimetry, Tm shift; 0% = protein alone, 100% = glycine-bound protein. Tm shift relative to glycine control, % at 25 µM. 340,000 compounds, 2.5% hits;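 active means melting temperature shift of at least 10% of the positive control shift, at one fixed dose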
proCasp7 act: procaspase-7 activators, primary screen, counter-screen for procaspase-3 activator project, biochemical, absorbance, HTS, human; Caspase-7 (Homo sapiens), P55210; recombinant procaspase-7, Ac-DEVD-pNA absorbance 405 nm; D23A/D198A/D206A triple mutant, cannot self-cleave; scale: DMSO 0, 5 µM enzyme 100; activation, % at 8.5 µM; 330,000 compounds, 0.093% hits; AID 463210, 2010;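 active means percent activation above the screen-wide mean plus 3 SD, cut at about 25% in these data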
Target sequence (P55210 whole entry D23A/D198A/D206A): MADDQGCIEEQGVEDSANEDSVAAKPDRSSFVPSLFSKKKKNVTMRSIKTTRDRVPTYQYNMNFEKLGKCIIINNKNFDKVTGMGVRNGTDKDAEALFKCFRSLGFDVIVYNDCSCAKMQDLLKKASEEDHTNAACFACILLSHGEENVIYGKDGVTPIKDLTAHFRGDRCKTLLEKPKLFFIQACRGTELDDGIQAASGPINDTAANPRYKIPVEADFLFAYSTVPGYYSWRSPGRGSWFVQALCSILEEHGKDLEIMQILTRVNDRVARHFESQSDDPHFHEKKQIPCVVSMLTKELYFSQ
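Test system: Procaspase-7 triple mutant (PC-7 D3A). Also added: Ac-DEVD-pNA substrate, 400 µM as added. Schedule: 1 h enzyme–compound preincubation and 2 h substrate reaction, both 25 °C. Signal: p-Nitroaniline absorbance at 405 nm, read at 0 and 120 min. Control set: low DMSO alone, high DMSO plus 5 µM PC-7.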
procasp3 activ: activators of human procaspase-3 D3A mutant, primary screen, biochemical, absorbance, PC-3 D3A mutant, single concentration. recombinant procaspase-3 D3A, Ac-DEVD-pNA absorbance 405 nm. activation, % at 8.5 µM. 330,000 compounds, 0.11% hits;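 active means activation above the mean of all tested compounds plus 3 SD, cut at about 21% in these data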;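 further: 0% = DMSO alone and 100% = DMSO wells spiked with extra 5 µM PC-3 D3A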
Target sequence (P42574 whole entry D9A/D28A/D175A): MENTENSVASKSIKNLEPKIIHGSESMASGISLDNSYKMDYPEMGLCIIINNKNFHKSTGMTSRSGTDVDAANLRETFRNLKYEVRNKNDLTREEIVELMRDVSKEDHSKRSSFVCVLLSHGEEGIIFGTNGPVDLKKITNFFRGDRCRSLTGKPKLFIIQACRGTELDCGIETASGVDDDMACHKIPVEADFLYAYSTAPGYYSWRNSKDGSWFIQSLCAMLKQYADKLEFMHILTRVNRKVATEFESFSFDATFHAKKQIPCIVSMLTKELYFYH
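Test system: Procaspase-3 D3A mutant, all three cleavage aspartates alanine | Dosing: Single dose, 8.5 µM nominal compound, 0.8% DMSO | Schedule: 1 h preincubation, 2 h reaction | Technique: 405 nm absorbance of p-nitroaniline, reads at 0 and 120 min | Repeats: One well per compound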
aDG glyco act: activators of alpha-DG glycosylation, primary screen, uHTS, Pro5-aDG cells, AlphaScreen; alpha-DG glycosylation AlphaScreen (IIH6); 0% Pro5, 100% B10-LARGE cell signal; activation, % at 10 µM; 360,000 compounds, 0.22% hits; AID 624168, 2012;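 active means activation of at least 8% versus controls, or a plate z-score of at least 8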;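 further: Pro5 are CHO cells carrying HIG-tagged alpha-DG that lacks glycosylation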
* = called active by the depositor; / = not tested or not shown. Only some compounds are listed: those with a hit (about 3.7% of all), similar ones and a draw of the others.

SMILES | MPTP inh | GRIN3A LBD mod | proCasp7 act | procasp3 activ | aDG glyco act
Oc1ccc(-c2nccc(-c3ccc(Br)cc3)n2)cc1 | 3 | 37* | 13 | -2 | 0
COc1ccc(-c2ccc(-c3noc(C)n3)c(OC)n2)cc1 | -2 | 1 | -2 | -9 | 0
CCCCOc1ccc(-c2cnc3ccccc3n2)cc1 | 6 | 22* | 9 | -4 | 0
Cc1[nH]n2c(=O)cc(-c3ccc([N+](=O)[O-])cc3)nc2c1-c1ccccc1 | 4 | 14* | 9 | 11 | 0
CCCCN(C)C(=O)c1sc(=O)n(CC(=O)c2ccccc2OC)c1C | -2 | / | / | / | 0
CCCNC(=O)C1(C)CCCN(Cc2ccc3ccccc3c2)C1 (configuration not stated) | -1 | / | / | / | 0
O=C(NCc1ccncc1)Nc1cccc(Cl)c1 | 3 | 1 | 8 | 10 | 0
Cc1nn2c(N3CCN(C)CC3)cc(C(C)(C)C)nc2c1-c1ccccc1 | -6 | -1 | -1 | 2 | 0
O=C(Nc1ccc(-c2noc(-c3ccccc3F)n2)cc1)c1cccs1 | 10 | 29* | 4 | 0 | 0
COc1ccc2nc(NC3=NCCC3)sc2c1 | -8 | 2 | -5 | 7 | 1
Cc1ccc(NS(=O)(=O)c2ccc(NC(=O)C(C)Sc3ccc(Cl)cc3)cc2)c(C)c1 (configuration not stated) | 47 | 13* | 17 | 2 | 3
Cc1cc(=O)oc2cc(OCc3ccc(S(=O)(=O)N4CCOCC4)cc3)ccc12 | 0 | 18* | 2 | -3 | 0
CN(C)N(C(=O)c1cc(-c2cccs2)nn1-c1ccccc1)C1CCS(=O)(=O)C1 (configuration not stated) | 1 | 1 | 1 | 1 | 0
OC[C@@H]1CN(Cc2ccc(-c3ccccc3)cc2)C[C@H](n2cnc3c(N4CCOCC4)ncnc32)O1 | -1 | / | / | / | 0
COC(=O)/C(=C/c1c[nH]c2ccccc12)[N+](=O)[O-] | 2 | 16* | -18 | -13 | 0
Cc1cccc2cc(CN(CC3CCCO3)C(=S)NCc3ccco3)c(=O)[nH]c12 (configuration not stated) | 2 | 13* | -15 | -11 | 0
CCCCNc1nc(Nc2ccc(C)c(Cl)c2)c2cnn(C)c2n1 | 0 | 15* | 11 | -4 | 1
Cc1ccc(C)c(OCC(=O)Nc2ccncc2)c1 | 1 | -1 | 6 | -6 | 0
O=C(CCN1C(=O)/C(=C/c2ccc(F)cc2)SC1=S)Nc1cc([N+](=O)[O-])ccc1O | 12 | 18* | -6 | -6 | 0
c1ccc(-c2nn(-c3ccccc3)[n+](-c3ccccc3)n2)cc1 | 0 | 1 | / | / | 0
CCOc1ccc(-c2ccc(/C=C3/C(=N)N4C(C)=CSC4=NC3=O)o2)c([N+](=O)[O-])c1 | 4 | 3 | -9 | 12 | 0
CC(C)(C)NC(=O)CN(C(=O)c1snc(C(=O)NC2CCCCC2)c1N)c1ccc(F)cc1 | 1 | -5 | 1 | -2 | 1
CN(C)CCCN1C(=O)c2cccc3c(Br)ccc(c23)C1=O | 0 | 0 | -8 | -3 | 1
N=c1sccn1CC(=O)Nc1ccc([N+](=O)[O-])cc1Cl | 0 | 1 | -3 | 3 | 0
Cc1ccc(NC(=O)c2cc(S(=O)(=O)Nc3ccc(C)cc3)cs2)cc1 | 25 | 27* | 9 | -7 | 2
SMILES | MPTP inh | GRIN3A LBD mod | proCasp7 act | procasp3 activ | aDG glyco act
COc1cc2nc(CN3CCN(S(=O)(=O)c4ccccc4[N+](=O)[O-])CC3)[nH]c(=O)c2cc1OC | 0 | / | / | / | 0
COc1cc(C(CC(=O)O)n2cnnn2)ccc1OC(C)C (configuration not stated) | -1 | 1 | -1 | 4 | 0
C=CCCC1CN(CCCC)S(=O)(=O)c2c(F)cccc2O1 (configuration not stated) | -1 | 18* | / | / | 0
NC(=O)c1ccc(NS(=O)(=O)c2ccc3ccccc3c2)cc1 | 0 | 12* | -4 | -5 | 0
Cc1ccsc1/C=N/NC(=O)c1nnn(-c2nonc2N)c1-c1ccccc1 | -1 | -3 | 1 | -6 | 0
CN=C1S/C(=C/c2cn(CC(=O)OC)c3ccccc23)C(=O)N1C | 3 | 12* | 4 | -3 | 0
COc1cc(C(=O)Nc2sc(C)c(C)c2C(=O)O)cc(OC)c1OC | -2 | 15* | -9 | -6 | 0
O=C(CN1C(=O)S/C(=C\c2ccc(F)cc2)C1=O)Nc1cccc(S(=O)(=O)NCc2ccco2)c1 | -2 | 11* | 0 | -8 | 1
COc1ccc(-c2csc(NC(=O)Nc3ccccc3)n2)cc1 | 3 | 26* | 5 | 1 | 0
CCOC(=O)Cc1csc(NC(=O)c2ccc(NC(C)=O)cc2)n1 | 0 | -2 | 13 | 3 | 0
Oc1ccc(C[C@H]2CNC(=S)N2CCc2cc(C(F)(F)F)cc(C(F)(F)F)c2)cc1 | 0 | 31* | -4 | 11 | 0
CCc1c(C)sc(NC(=S)N2CC(C)OC(C)C2)c1C(=O)OC (configuration not stated) | 2 | 13* | -8 | -2 | 0
CC(C)NC(=O)N(C)C[C@H]1Oc2ccc(NS(=O)(=O)c3ccccc3)cc2C(=O)N([C@H](C)CO)C[C@@H]1C | 1 | -1 | -3 | 0 | 0
Cc1ccc(NC(=O)c2ccc(N3C(=O)C4CC=C(Cl)CC4C3=O)cc2)cc1 (configuration not stated) | -1 | 26* | 0 | 3 | 0
COC(=O)[C@]12CCCCC=C1N(Cc1ccc3c(c1)OCO3)C(=O)[C@H](CC(=O)NCCCN1CCCC1=O)C2 | 0 | / | / | / | 0
CCN(CC)C(=O)Oc1cc(=O)n2c3c(cccc13)CCC2 | 10 | 20* | 4 | -3 | 0
O=C1c2ccccc2NC(c2ccc(-c3cccs3)o2)N1O (configuration not stated) | 0 | -2 | -21 | -22 | 0
CC(C)C[C@H]1CN(CCCC[C@@H]2CNC(=O)C(=O)N2CCc2ccccc2)C(=O)C(=O)N1CCc1ccccc1 | -1 | / | / | / | 0
O=C(Nc1ccccc1Cl)c1cccs1 | -3 | 1 | 3 | 1 | 0
CSc1nc(-c2ccc(Cl)cc2)c(C#N)c(=O)[nH]1 | 16 | 38* | 8 | 8 | 0
Cc1c(Cl)ccc2c(C(O)CBr)cc(-c3ccccc3)nc12 (configuration not stated) | 5 | 32* | / | / | 0
CC(=O)Nc1ccc(S(=O)(=O)Nc2nc3ccccc3nc2Nc2ccc(N)cc2)cc1 | 2 | 6 | -10 | 3 | 0
O=C(COc1ccccc1[N+](=O)[O-])Nc1ccc(NC(=O)c2cc3ccccc3o2)cc1 | 2 | 12* | 1 | 3 | 0
